Test [1] is described as follows: inhibitors of TNFa-induced NFkB p65 translocation, primary screen, imaging, HUVEC, MLSMR starter and 10KST1 sets (AID 438;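 active means inhibition above 20% together with a positive visual image hit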;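 further: compound added about 3h40 before a 20 min TNFalpha stimulation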;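 on inhibition: signal is the nuclear over cytoplasmic p65 intensity ratio per well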). Particulars: HUVEC TNFa-induced p65 nuclear translocation; cell count: measured here: nuclei count (cytotoxicity indicator), at 2.08 µM; inhibition: at 2 µM, stronger effect = higher value, 0% TNFa-plus-vehicle, 100% no-TNFa wells.
Test [2] can be described thus: inhibitors of mutant huntingtin aggregation, primary screen, imaging, exon1htt(103Q)mCFP cells, high-content imaging (AID 483).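 Further: compound exposure lasted 3 days before fixation.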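 On nuclei count: percent of the per-plate median nuclei count of sample wells.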 Particulars: exon1htt(103Q)mCFP cell line, aggregate imaging, at 2 µM; inhibition of aggregation: stronger effect = higher value; nuclei count: measured here: cell count, toxicity.
A short description of test [3]: inhibitors of E-selectin induction by TNFa, primary screen, imaging, HUVEC, immunofluorescence, MLSMR starter and 10KST1 sets (AID 487;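 active means visually confirmed hit in the image check and inhibition above 20%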;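 on inhibition: signal is fraction of cell area covered by stained E-selectin grains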;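 on nuclei count: 100% = median nuclei count of all wells on the same plate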). As to conditions: HUVEC TNFalpha-induced E-selectin immunofluorescence imaging, at 2 µM; inhibition: stronger effect = higher value; nuclei count: measured here: cell number, toxicity.
Test [4] concerns the target Voltage-gated potassium channel subunit beta-2 (Rattus norvegicus) (UniProt P62483). The experiment in a line: KvBeta enzyme negative modulators, primary screen, biochemical, NADPH fluorescence (AID 622;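 active means fluorescence slope higher than the sample average by over 3 SD, cut at about -0.22 in these data, passing the limit was not always enough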;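 further: slope of raw intensity against log time taken from 70 to 1610 s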). As to conditions: recombinant KvBeta, 4-cyanobenzaldehyde reduction, at 10 µM, stronger effect = higher value.
Test [5] shares this target. The experiment in a line: KvBeta positive modulators, primary screen, biochemical, NADPH fluorescence (AID 623;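 active means NADPH fluorescence slope more negative than the mean of all samples by about 3 SD, 99.7% confidence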;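 further: fluorescence intensity change per second fitted from 20 to 320 s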). Particulars: Recombinant KvBeta, NADPH fluorescence decrease slope, 10 min; at 10 µM; stronger effect = lower value.
Test [6] deals with Muscarinic acetylcholine receptor M4 (Homo sapiens) (UniProt P08173). The experiment in a line: compounds altering M4/GIRK thallium flux, either direction, primary screen, M4 allosteric agonist project, cell-based, HEK293 M4/GIRK, BTC-AM (AID 625;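 active means fluorescence slope after compound addition differing from the mean of all tested samples at 99.7% confidence, mostly higher but some lower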;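 further: thallium influx through GIRK channels coupled to M4 in HEK293 cells with BTC-AM dye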). As to conditions: at 10 µM, actives lie on both sides. In a few lines:
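System: HEK293 cells with M4 receptor and GIRK channels | Incubation: Cells overnight at 37 °C, BTC-AM loading 1 h, reads 2 min total | Technique: Kinetic BTC-AM fluorescence sampled at 1 Hz, 10 s pre-addition baseline | Measure: Post-addition slope, 15–24 s, of baseline-normalized fluorescence | Control set: Carbachol positive, DMSO negative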

Test [7] can be described thus: inhibitors of Sendai virus-induced IRF3 signaling, primary screen, TLR/RLR signaling modifier project, cell-based, Sendai virus stimulus, luciferase, 10K MLSCN set (AID 602276;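 active means inhibition at or above 50% at 10 µM; inactive means inhibition below 50%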;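 further: firefly luciferase from ISG56 promoter only with Renilla not read in this screen; 0% = Sendai virus plus DMSO and 100% = medium plus DMSO without virus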). Particulars: HEK293 RL24 IRF3 luciferase reporter, at 10 µM, stronger effect = higher value.
The nature of test [8]: inhibitors of poly I:C-induced TLR3 signaling, primary screen, cell-based, poly I:C stimulus, luciferase, 10K MLSCN set (AID 602277;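 active means inhibition of the reporter signal at or above 50%; inactive means inhibition below 50%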). Particulars: HEK293-TLR3 RL24 IRF3 luciferase reporter, at 10 µM, stronger effect = higher value. On the technique in general: In a reporter assay the amount or activity of a reporter protein is the signal.

The structures appear in SMILES notation. Active and inactive are the calls of the source.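 How the source made its calls, unless noted: active means visual image review flags a hit and inhibition of aggregation exceeds 20%; inconclusive means visual hit but inhibition at or below 20%; inactive means no hit on visual image review.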

Chain of Voltage-gated potassium channel subunit beta-2 (Rattus norvegicus) (P62483 whole entry, looked up): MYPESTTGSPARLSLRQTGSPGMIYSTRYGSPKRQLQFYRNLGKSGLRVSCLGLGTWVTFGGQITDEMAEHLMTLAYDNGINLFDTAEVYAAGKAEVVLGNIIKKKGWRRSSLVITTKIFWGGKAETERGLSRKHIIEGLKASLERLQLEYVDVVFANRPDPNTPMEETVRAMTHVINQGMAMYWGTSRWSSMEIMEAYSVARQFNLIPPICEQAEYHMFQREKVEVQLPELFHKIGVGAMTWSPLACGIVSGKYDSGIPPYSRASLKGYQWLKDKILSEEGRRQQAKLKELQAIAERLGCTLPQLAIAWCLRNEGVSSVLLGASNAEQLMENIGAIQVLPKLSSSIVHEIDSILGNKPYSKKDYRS
Chain of Muscarinic acetylcholine receptor M4 (Homo sapiens) (P08173 whole entry, looked up): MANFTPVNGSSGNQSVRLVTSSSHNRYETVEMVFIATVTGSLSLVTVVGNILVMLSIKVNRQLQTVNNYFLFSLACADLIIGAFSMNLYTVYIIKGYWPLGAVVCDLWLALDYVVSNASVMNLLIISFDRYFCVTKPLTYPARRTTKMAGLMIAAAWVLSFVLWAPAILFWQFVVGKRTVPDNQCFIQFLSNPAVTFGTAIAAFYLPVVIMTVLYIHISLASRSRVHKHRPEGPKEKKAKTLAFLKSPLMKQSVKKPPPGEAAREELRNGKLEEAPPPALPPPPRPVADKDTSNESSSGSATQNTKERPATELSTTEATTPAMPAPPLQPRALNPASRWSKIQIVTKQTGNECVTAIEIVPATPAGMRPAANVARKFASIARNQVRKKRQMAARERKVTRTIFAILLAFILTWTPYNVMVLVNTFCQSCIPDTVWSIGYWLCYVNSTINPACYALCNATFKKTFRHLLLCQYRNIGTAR

In the case of `CCOC(=O)CNC(=O)Cn1cnc2c(nnn2-c2cccc(Cl)c2)c1=O`, the cell count in test [1] amounted to 629. Besides, the inhibition (as a rule, the relative decrease from the control value, in per cent) was -10% (inactive) in test [1], -41.7% (inactive) in test [3], -3.21% (inactive) in test [7] and 5.01% (inactive) in test [8]. In addition, in test [2], the inhibition of aggregation is -8.9% (inactive). Further, the figures for the nuclei count in test [2] and in test [3] were 140% and 110%, respectively. Moreover, the fluorescence slope was -0.477 (inactive) in test [4] and 0.00553 (inactive) in test [6]. In addition, the NADPH fluorescence slope in test [5] is 4.8e-05 (inactive).
For the compound `COc1cc(C2Nc3cccc4cccc(c34)N2)cc(OC)c1O`, the cell count in test [1] is 372. The inhibition was -0.6% (inactive) in test [1], -27.6% (inactive) in test [3], 3.04% (inactive) in test [7] and 5% (inactive) in test [8]. In test [2], the inhibition of aggregation was 29.3% (inactive). Also, the nuclei count turned out to be 91.5% in test [2] and 108% in test [3]. Also, the fluorescence slope in test [4] is -0.464 (inactive); in test [6] it was 0.00443 (inactive). In addition, in test [5], the NADPH fluorescence slope was 1.6e-05 (inactive).
On to `COCCNC(=O)Cn1nc(C(F)(F)F)c(Br)c1C`, for which the cell count in test [1] came out at 376. Besides, the inhibition is 1.1% (inactive) in test [1], 0.5% (inactive) in test [3], 3.89% (inactive) in test [7] and 20.6% (inactive) in test [8]. Also, the inhibition of aggregation in test [2] is 19.5% (inactive). The nuclei count in test [2] came to 65.4%; in test [3], 92%. In addition, the fluorescence slope in test [4] is -0.548 (inactive); in test [6] it was 0.00551 (inactive). The NADPH fluorescence slope in test [5] was -4.9e-05 (inactive).
As for `CCCN(CCC)C(=O)CSc1nc2ccccc2c(=O)n1C1CCCC1`, the cell count in test [1] was found to be 475. Also, the inhibition was 3% (inactive) in test [1], -7.5% (inactive) in test [3], 15.9% (inactive) in test [7] and 10.1% (inactive) in test [8]. The inhibition of aggregation in test [2] is -13.4% (inactive). Besides, the results for the nuclei count in test [2] and in test [3] were 93.4% and 117%, respectively. Moreover, the results for the fluorescence slope in test [4] and in test [6] were -0.452 (inactive) and 0.00476 (inactive), respectively. The NADPH fluorescence slope in test [5] is -1.1e-05 (inactive).
As to `Cc1ccc(SCCNS(=O)(=O)c2ccc(F)cc2)cc1`, in test [1], the cell count stood at 348. Also, the inhibition was 4% (inactive) in test [1], -53.9% (inactive) in test [3], 8.34% (inactive) in test [7] and 12.7% (inactive) in test [8]. Besides, the inhibition of aggregation in test [2] was -4.1% (inactive). In addition, the nuclei count in test [2] was 106%; in test [3] it was 122%. Moreover, the fluorescence slope is -0.55 (inactive) in test [4] and 0.0043 (inactive) in test [6]. For the same compound, in test [5], the NADPH fluorescence slope was -3.1e-05 (inactive).
`Cc1cc(C)c(-c2cc(C(=O)Nc3c(C)n(C)n(-c4ccccc4)c3=O)[nH]n2)c(O)c1`: the cell count in test [1] worked out at 434. Moreover, the inhibition in test [1] was 1.8% (inactive); in test [3] it was -51.7% (inactive); in test [7], 8.55% (inactive); in test [8], 101% (active). Moreover, in test [2], the inhibition of aggregation is -1.8% (inactive). Moreover, the figures for the nuclei count in test [2] and in test [3] were 111% and 105%, respectively. Besides, the fluorescence slope in test [4] is -0.585 (inactive); in test [6], 0.00571 (inactive). For the same compound, in test [5], the NADPH fluorescence slope was 3.8e-05 (inactive).
For the compound `Cc1ccc(-n2c(=O)[nH]c3c(C(N)=O)nc(CC(C)C)nc32)cc1`, in test [1], the cell count came out at 297. Moreover, the inhibition in test [1] was 37.7% (active); in test [3], 6.3% (inactive); in test [7], -2.4% (inactive); in test [8], 8.27% (inactive). In addition, the inhibition of aggregation in test [2] was 9.5% (inactive). Besides, the nuclei count in test [2] came to 92.3%; in test [3] it was 98.1%. Also, the fluorescence slope was -0.536 (inactive) in test [4] and 0.00328 (inactive) in test [6]. Also, the NADPH fluorescence slope in test [5] was -0.000117 (inactive).
Regarding `CCc1ccc(NC(=O)c2cc(-c3ccco3)on2)cc1`, the cell count in test [1] came to 382. The inhibition was -5.1% (inactive) in test [1], 6.4% (inactive) in test [3], -42.1% (inactive) in test [7] and -129% (inactive) in test [8]. Further, in test [2], the inhibition of aggregation was 7.7% (inactive). Besides, the nuclei count in test [2] was 99.2%; in test [3] it was 93.1%. Besides, the fluorescence slope in test [4] is -0.44 (inactive); in test [6], 0.00523 (inactive). In addition, in test [5], the NADPH fluorescence slope was -4.3e-05 (inactive).
On to `O=C(c1ccco1)N1CCN(CC(=O)N(C2CCCCC2)C2CCS(=O)(=O)C2)CC1` (centres undefined), for which, in test [1], the cell count turned out to be 311. The inhibition in test [1] is -5.7% (inactive); in test [3] it was -28.9% (inactive); in test [7] it was 7.31% (inactive); in test [8] it was 12.1% (inactive). Also, the inhibition of aggregation in test [2] was -12.8% (inactive). The nuclei count in test [2] turned out to be 75.5%; in test [3], 110%. Also, the fluorescence slope is -0.565 (inactive) in test [4] and 0.00633 (inactive) in test [6]. Further, the NADPH fluorescence slope in test [5] was -5.3e-05 (inactive).
Consider `CCCC(C)C(=O)Nc1ccc(C(N)=O)cc1` (centres undefined), for which the cell count in test [1] stood at 668. Further, the inhibition in test [1] was 0.5% (inactive); in test [3], 22.4% (inactive); in test [7], 11.2% (inactive); in test [8], 13.5% (inactive). Further, in test [2], the inhibition of aggregation is 1% (inactive). Besides, the nuclei count came to 110% in test [2] and 87% in test [3]. In addition, the fluorescence slope was -0.272 (inactive) in test [4] and 0.00544 (inactive) in test [6]. Besides, the NADPH fluorescence slope in test [5] is -3.2e-05 (inactive).
Regarding `Nc1nonc1-c1noc(-c2ccccc2Br)n1`, the cell count in test [1] is 384. Further, the inhibition in test [1] is -1.6% (inactive); in test [3], -23.9% (inactive); in test [7], 5.89% (inactive); in test [8], -26.2% (inactive). For the same compound, in test [2], the inhibition of aggregation is -6.3% (inactive). Further, the nuclei count in test [2] was found to be 63%; in test [3], 112%. Moreover, the fluorescence slope was -0.252 (inactive) in test [4] and 0.00797 (inactive) in test [6]. Also, the NADPH fluorescence slope in test [5] is -2.2e-05 (inactive).
`CCC(C)NC(=O)CSC1=Nc2ccccc2C2=NC(CC(=O)NCc3ccccc3)C(=O)N12` (centres undefined): the cell count in test [1] stood at 651. Moreover, the inhibition is -7.5% (inactive) in test [1], -58.9% (inactive) in test [3], 10.6% (inactive) in test [7] and 26.5% (inactive) in test [8]. For the same compound, in test [2], the inhibition of aggregation is -9% (inactive). The nuclei count worked out at 55.7% in test [2] and 89.6% in test [3]. The figures for the fluorescence slope in test [4] and in test [6] were -0.461 (inactive) and 0.00538 (inactive), respectively. Moreover, the NADPH fluorescence slope in test [5] was -1.4e-05 (inactive).
For the compound `CCOC(=O)c1[nH]c(C)c(C(=O)Nc2ccccc2F)c1C`, the cell count in test [1] is 637. The inhibition in test [1] was -9.7% (inactive); in test [3], 11.3% (inactive); in test [7], 27.9% (inactive); in test [8], -0.299% (inactive). The inhibition of aggregation in test [2] was -35.4% (inactive). Also, the values for the nuclei count in test [2] and in test [3] were 48.5% and 94.5%, respectively. The fluorescence slope in test [4] is -0.435 (inactive); in test [6] it was 0.00822 (inactive). For the same compound, the NADPH fluorescence slope in test [5] is 2.7e-05 (inactive).
Consider `COc1ccc(-c2cc(C(F)F)n3ncc(C(=O)NCC4CCCO4)c3n2)cc1` (centres undefined), for which, in test [1], the cell count amounted to 244. The inhibition in test [1] was 4.7% (inactive); in test [3] it was -51% (inactive); in test [7], 20.7% (inactive); in test [8] it was 11.4% (inactive). In test [2], the inhibition of aggregation was -15.8% (inactive). The nuclei count in test [2] was determined as 78.7%; in test [3], 108%. Besides, the fluorescence slope is -0.000811 (active) in test [4] and 0.00542 (inactive) in test [6]. Besides, the NADPH fluorescence slope in test [5] is -2.9e-05 (inactive).

The values above are taken from PubChem BioAssay.
